Data taken from ChEMBL document CHEMBL1138529, “Efficacy, pharmacokinetics, and metabolism of tetrahydroquinoline inhibitors of Plasmodium falciparum protein farnesyltransferase” (Antimicrob Agents Chemother, 2007).

Assays:
[1] = Permeability from apical to basolateral side in human Caco-2 cells; assay type: ADME, cell-based; conditions: read-out: permeability
[2] = Permeability from basolateral to apical side in human Caco-2 cells; assay type: ADME, cell-based; conditions: read-out: permeability
Outline: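 Caco-2 clone TC7 grown on laminin-coated porous inserts and used 19-21 days after seeding; integrity checked by TEER and [3H]mannitol flux. Monolayers equilibrated 30 min at 37°C in HBSS/5 mM HEPES pH 7.4. Compound at 50 μM final added to basolateral donor side. Apical receiver sampled at 60 min, 37°C with shaking; LC/MS; Papp calculated from 60-min concentrations.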

Mus musculus [3] = experiment: Plasma concentration in BALB/c mouse at 50 mg/kg, po; assay type: ADME, organism-based; parameters: dose 50 mg/kg, route oral; conditions: in vivo
Outline: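 Female BALB/c mice, 8-10 weeks, three per group. Single 50 mg/kg oral gavage in 3% EtOH-7% Tween 80-90% normal saline. Plasma collected by tail bleed at set times, frozen at −20°C, acetonitrile-extracted with internal standard, quantified by LC/MS.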

[4] = Metabolic stability in mouse liver microsomes; assay type: ADME, Microsome
Outline: (§1)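 Pooled female liver microsomes at 0.5 mg/ml in 0.1 M potassium phosphate pH 7.4, 3 mM MgCl2, 1 mM EDTA, with NADPH regenerating system (1 mM NADP+, 5 mM glucose-6-phosphate, 1 U/ml G6PDH). Preincubated 10 min at 37°C, then compound added to 1 μM final. Time points quenched with 3 volumes acetonitrile plus internal standard; parent quantified by LC/MS; half-life reported.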

[5] = AUC in BALB/c mouse at 50 mg/kg, po; assay type: ADME, organism-based; parameters: dose 50 mg/kg, route oral; conditions: plasma
Outline: (§2)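 Three female BALB/c mice (lines for mice, 8–10 weeks) or three female Sprague-Dawley rats (10–12 weeks) per group; 50 mg/kg oral gavage in 3% EtOH-7% Tween 80-90% normal saline. Plasma sampled at set times (tail bleed in mice, saphenous vein in rats), extracted with acetonitrile plus internal standard, quantified by LC/MS; AUC as mean of three animals.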

[6] = Cmax in BALB/c mouse at 50 mg/kg, po; assay type: ADME, organism-based; parameters: dose 50 mg/kg, route oral; conditions: in vivo
Outline: (§3)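 50 mg/kg by oral gavage in 3% EtOH-7% Tween 80-90% normal saline to groups of three females (BALB/c mice, 8–10 weeks, tail bleed; Sprague-Dawley rats, 10–12 weeks, saphenous vein). Plasma extracted with acetonitrile/internal standard, LC/MS; means of three animals. Oral elimination half-life depends on absorption rate as well as elimination.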

[7] = Elimination half life in BALB/c mouse at 50 mg/kg, po; assay type: ADME, organism-based; parameters: dose 50 mg/kg, route oral; conditions: in vivo, read-out: beta t1/2; outline: as §3
[8] = Metabolic stability in rat liver microsomes; assay type: ADME, Microsome; outline: as §1
[9] = AUC in Sprague-Dawley rat at 50 mg/kg, po; assay type: ADME, organism-based; parameters: dose 50 mg/kg, route oral; conditions: plasma; outline: as §2
[10] = Cmax in Sprague-Dawley rat at 50 mg/kg, po; assay type: ADME, organism-based; parameters: dose 50 mg/kg, route oral; conditions: in vivo; outline: as §3
[11] = Elimination half life in Sprague-Dawley rat at 50 mg/kg, po; assay type: ADME, organism-based; parameters: dose 50 mg/kg, route oral; conditions: in vivo, read-out: beta t1/2; outline: as §3
Mus musculus [12] = experiment: Toxicity in BALB/c mouse at 50 mg/kg, po; assay type: organism-based; parameters: dose 50 mg/kg, route oral; conditions: in vivo
Rattus norvegicus [13] = experiment: Toxicity in Sprague-Dawley rat at 50 mg/kg, po; assay type: organism-based; parameters: dose 50 mg/kg, route oral; conditions: in vivo
Outline: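 Female Sprague-Dawley rats, 10-12 weeks, three per group. 50 mg/kg oral gavage in 3% EtOH-7% Tween 80-90% normal saline. Saphenous vein plasma sampled over time, and animals observed for adverse reactions.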

[14] = Drug metabolism in bile duct cannulated Sprague-Dawley rat assessed as radioactive drug recovery in bile at 35 mg/kg, po after 18 hrs; assay type: ADME, organism-based; parameters: dose 35 mg/kg, route oral; conditions: in vivo
Outline: (§4)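 Male bile-duct- and jugular-cannulated Sprague-Dawley rats (~350 g, three per compound) given 35 mg/kg 14C-labelled compound orally (80 μCi/kg) in 3% EtOH-7% Tween 80-90% saline. Urine, feces and bile collected for 18 h, cages washed with methanol-water, animals autopsied; radioactivity per matrix by liquid scintillation counting as mean % of dose.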

[15] = Drug metabolism in bile duct cannulated Sprague-Dawley rat assessed as radioactive drug recovery in urine at 35 mg/kg, po after 18 hrs; assay type: ADME, organism-based; parameters: dose 35 mg/kg, route oral; conditions: in vivo; outline: as §4
[16] = Drug metabolism in bile duct cannulated Sprague-Dawley rat assessed as radioactive drug recovery in feces at 35 mg/kg, po after 18 hrs; assay type: ADME, organism-based; parameters: dose 35 mg/kg, route oral; conditions: in vivo; outline: as §4
[17] = Drug metabolism in bile duct cannulated Sprague-Dawley rat assessed as radioactive drug recovery in gastrointestinal tract at 35 mg/kg, po after 18 hrs; assay type: ADME, organism-based; parameters: dose 35 mg/kg, route oral; conditions: in vivo; outline: as §4
Rattus norvegicus [18] = experiment: Drug metabolism in bile duct cannulated Sprague-Dawley rat assessed as radioactive drug recovery at 35 mg/kg, po after 18 hrs; assay type: ADME, organism-based; parameters: dose 35 mg/kg, route oral; conditions: in vivo; outline: as §4
Rattus norvegicus [19] = experiment: Toxicity in bile duct cannulated Sprague-Dawley rat assessed as incidence of adverse events at 35 mg/kg, po after 18 hrs; assay type: organism-based; parameters: dose 35 mg/kg, route oral; conditions: in vivo
Outline: (§5)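 Male Sprague-Dawley rats, about 350 g, with jugular and bile-duct cannulae, allowed 1 week recovery; three per compound. Oral gavage 35 mg/kg in 3% EtOH-7% Tween 80-90% saline with 80 μCi/kg 14C tracer. Monitored 18 h. Plasma and blood-cell radioactivity measured by liquid scintillation counting and given as μg base equivalents/g.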

Rattus norvegicus [20] = experiment: Plasma concentration in bile duct cannulated Sprague-Dawley rat at 35 mg/kg, po after 0.5 hrs; assay type: ADME, organism-based; parameters: dose 35 mg/kg, route oral; conditions: in vivo; outline: as §5
Rattus norvegicus [21] = experiment: Plasma concentration in bile duct cannulated Sprague-Dawley rat at 35 mg/kg, po after 1 hr; assay type: ADME, organism-based; parameters: dose 35 mg/kg, route oral; conditions: in vivo; outline: as §5
Rattus norvegicus [22] = experiment: Plasma concentration in bile duct cannulated Sprague-Dawley rat at 35 mg/kg, po after 2 hrs; assay type: ADME, organism-based; parameters: dose 35 mg/kg, route oral; conditions: in vivo; outline: as §5
Rattus norvegicus [23] = experiment: Plasma concentration in bile duct cannulated Sprague-Dawley rat at 35 mg/kg, po after 3 hrs; assay type: ADME, organism-based; parameters: dose 35 mg/kg, route oral; conditions: in vivo; outline: as §5
Blood [24] = experiment: Drug level in bile duct cannulated Sprague-Dawley rat blood at 35 mg/kg, po after 0.5 hrs; assay type: ADME, organism-based; parameters: dose 35 mg/kg, route oral; conditions: in vivo
Outline: (§6)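 Male Sprague-Dawley rats (~350 g), jugular vein and bile duct cannulated, 1 week recovery; three per compound dosed by oral gavage with 35 mg/kg in 3% EtOH-7% Tween 80-90% normal saline plus 80 μCi/kg 14C tracer. Plasma and blood cells sampled over 18 h; radioactivity by liquid scintillation, reported as mean μg base equivalents/g.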

Blood [25] = experiment: Drug level in bile duct cannulated Sprague-Dawley rat blood at 35 mg/kg, po after 1 hr; assay type: ADME, organism-based; parameters: dose 35 mg/kg, route oral; conditions: in vivo; outline: as §6
Blood [26] = experiment: Drug level in bile duct cannulated Sprague-Dawley rat blood at 35 mg/kg, po after 2 hrs; assay type: ADME, organism-based; parameters: dose 35 mg/kg, route oral; conditions: in vivo; outline: as §6
Blood [27] = experiment: Drug level in bile duct cannulated Sprague-Dawley rat blood at 35 mg/kg, po after 3 hrs; assay type: ADME, organism-based; parameters: dose 35 mg/kg, route oral; conditions: in vivo; outline: as §6
Blood [28] = experiment: Drug level in bile duct cannulated Sprague-Dawley rat blood at 35 mg/kg, po after 4 hrs; assay type: ADME, organism-based; parameters: dose 35 mg/kg, route oral; conditions: in vivo; outline: as §6
Blood [29] = experiment: Drug level in bile duct cannulated Sprague-Dawley rat blood at 35 mg/kg, po after 6 hrs; assay type: ADME, organism-based; parameters: dose 35 mg/kg, route oral; conditions: in vivo; outline: as §6
Blood [30] = experiment: Drug level in bile duct cannulated Sprague-Dawley rat blood at 35 mg/kg, po after 18 hrs; assay type: ADME, organism-based; parameters: dose 35 mg/kg, route oral; conditions: in vivo; outline: as §6
Rattus norvegicus [31] = experiment: Plasma concentration in bile duct cannulated Sprague-Dawley rat at 35 mg/kg, po after 18 hrs; conditions: in vivo
[32] = Drug metabolism in bile duct cannulated Sprague-Dawley rat assessed as radioactive drug recovery in carcass at 35 mg/kg, po after 18 hrs; assay type: ADME, organism-based; parameters: dose 35 mg/kg, route oral; conditions: in vivo; outline: as §4
Rattus norvegicus [33] = experiment: Plasma concentration in bile duct cannulated Sprague-Dawley rat at 35 mg/kg, po after 4 hrs; assay type: ADME, organism-based; parameters: dose 35 mg/kg, route oral; conditions: in vivo; outline: as §5
Rattus norvegicus [34] = experiment: Plasma concentration in bile duct cannulated Sprague-Dawley rat at 35 mg/kg, po after 6 hrs; assay type: ADME, organism-based; parameters: dose 35 mg/kg, route oral; conditions: in vivo; outline: as §5

Structure (SMILES)	Papp A→B [1] [×10⁻⁶ cm/s]	Papp B→A [2] [×10⁻⁶ cm/s]	concentration (Mus musculus [3]) [µM]	half-life [4] [min]	AUC [5] [µM·h]	Cmax [6] [µM]	half-life [7] [min]	half-life [8] [min]	AUC [9] [µM·h]	Cmax [10] [µM]	half-life [11] [min]	Drug uptake [14] [%]	Drug uptake [15] [%]	Drug uptake [16] [%]	Drug uptake [17] [%]	Drug uptake (Rattus norvegicus [18]) [%]	Cp (Rattus norvegicus [20]) [ug base equiv/g]	Activity (Mus musculus [12])	Activity (Rattus norvegicus [13])	Activity (Rattus norvegicus [19])	also measured
Cn1cnc(S(=O)(=O)N(Cc2ccc(C(F)(F)F)o2)C2Cc3cc(C#N)ccc3N(Cc3cncn3C)C2)c1 (centres undefined)	0.7	72.5	3.9	3.4	4.55	3.9	30	16	5.42	3.4	26							Non-toxic	Non-toxic		
Cn1cncc1CN1CC(N(CCn2cccc2)S(=O)(=O)c2ccccn2)Cc2cc([14C]#N)ccc21 (centres undefined)												27.1	1.6	33.7	40.3	104	1.38			Non-toxic	Cp (Rattus norvegicus [21]): 1.36 ug base equiv/g; Cp (Rattus norvegicus [22]): 0.723 ug base equiv/g; Cp (Rattus norvegicus [23]): 0.237 ug base equiv/g; Drug uptake (Blood [24]): 0.566 ug base equiv/g; Drug uptake (Blood [25]): 0.493 ug base equiv/g; Drug uptake (Blood [26]): 0.344 ug base equiv/g; Drug uptake (Blood [27]): 0.221 ug base equiv/g; Drug uptake (Blood [28]): 0.073 ug base equiv/g; Drug uptake (Blood [29]): 0.063 ug base equiv/g; Drug uptake (Blood [30]): 0.243 ug base equiv/g; Cp (Rattus norvegicus [31]): 0.351 ug base equiv/g

More lines, main results first:

Papp A→B [1] [×10⁻⁶ cm/s]	Papp B→A [2] [×10⁻⁶ cm/s]	concentration (Mus musculus [3]) [µM]	half-life [4] [min]	AUC [5] [µM·h]	Cmax [6] [µM]	half-life [7] [min]	half-life [8] [min]	AUC [9] [µM·h]	Cmax [10] [µM]	half-life [11] [min]	Drug uptake [14] [%]	Drug uptake [15] [%]	Drug uptake [16] [%]	Drug uptake [17] [%]	Drug uptake (Rattus norvegicus [18]) [%]	Cp (Rattus norvegicus [20]) [ug base equiv/g]	Structure (SMILES)	Activity (Mus musculus [12])	Activity (Rattus norvegicus [13])	Activity (Rattus norvegicus [19])	also measured
12.4	45.5	13.6	4.9	15.9	13.5	40	10.4	11.6	5.4	62							Cn1cncc1CN1CC(N(CCn2cccc2)S(=O)(=O)c2ccccn2)Cc2cc(C#N)ccc21 (centres undefined)	Non-toxic	Non-toxic		
			98	15.7	5	88	165	13.5	4.1	106							Cn1cnc(S(=O)(=O)N(CC(=O)NC(C)(C)C)C2Cc3cc(-c4ccccc4)ccc3N(Cc3cncn3C)C2)c1 (centres undefined)		Non-toxic		
											26.2	4.3	26.7	18.2	92.2	1.5	Cn1cncc1CN1CC(N(CC2CCN(C(=O)OC(C)(C)C)CC2)S(=O)(=O)c2ccccn2)Cc2cc([14C]#N)ccc21 (centres undefined)			Non-toxic	Drug uptake [32]: 9.7%; Cp (Rattus norvegicus [21]): 2.01 ug base equiv/g; Cp (Rattus norvegicus [22]): 2.14 ug base equiv/g; Cp (Rattus norvegicus [23]): 2.2 ug base equiv/g; Cp (Rattus norvegicus [33]): 1.92 ug base equiv/g; Cp (Rattus norvegicus [34]): 1.23 ug base equiv/g; Drug uptake (Blood [24]): 0.442 ug base equiv/g; Drug uptake (Blood [25]): 0.909 ug base equiv/g; Drug uptake (Blood [26]): 1.03 ug base equiv/g; Drug uptake (Blood [27]): 0.821 ug base equiv/g; Drug uptake (Blood [28]): 0.729 ug base equiv/g; Drug uptake (Blood [29]): 0.623 ug base equiv/g; Drug uptake (Blood [30]): 0.344 ug base equiv/g; Cp (Rattus norvegicus [31]): 0.34 ug base equiv/g
